Among the data in ChEMBL document CHEMBL1240328, “Selective compounds define Hsp90 as a major inhibitor of apoptosis in small-cell lung cancer” (Nat Chem Biol, 2007) are Activity, inhibition and fold change (FC) values, retold here.

The target in experiment [1] is Heat shock protein HSP 90-beta (Homo sapiens) (UniProt P08238). Nature of the experiment: Binding affinity to HSP90 in human NCI-H526 cells after 24 hrs by fluorescence polarization assay. Type of experiment: cell-based.
Experiment [2] has the same target. Nature of the experiment: Binding affinity to HSP90 in human NCI-N417 cells after 24 hrs by fluorescence polarization assay. In kind it is cell-based. The conditions noted are these: NCI-H417. For orientation: In fluorescence polarisation assays a small probe gives low polarisation when free and higher when bound to something large.
For experiment [3] the target is unchanged. Nature of the experiment: Binding affinity to HSP90 in human NCI-H146 cells after 24 hrs by fluorescence polarization assay. Type of experiment: cell-based.
Experiment [4] shares this target. Nature of the experiment: Binding affinity to HSP90 in human NCI-H187 cells after 24 hrs by fluorescence polarization assay.
Experiment [5] has the same target. Nature of the experiment: Binding affinity to HSP90 in human NCI-H209 cells after 24 hrs by fluorescence polarization assay. In kind it is cell-based.
For experiment [6] the target is unchanged. Nature of the experiment: Binding affinity to HSP90 in human NCI-H510 cells after 24 hrs by fluorescence polarization assay. Type of experiment: cell-based.
Experiment [7] shares this target. Nature of the experiment: Binding affinity to HSP90 in human NCI-H69 cells after 24 hrs by fluorescence polarization assay.
Experiment [8] has the same target. Nature of the experiment: Inhibition of HSP90-mediated proliferation of human NCI-H526 cells at 1 to 3 uM after 72 to 96 hrs by sulforhodamine B assay. Type of experiment: cell-based. A general note: The SRB assay estimates cell density from bound dye.
The target is the same in experiment [9]. Nature of the experiment: Inhibition of HSP90-mediated proliferation of human NCI-N417 cells at 1 to 3 uM after 72 to 96 hrs by sulforhodamine B assay. In kind it is cell-based. The settings on record: NCI-H417.
For experiment [10] the target is unchanged. Nature of the experiment: Inhibition of HSP90-mediated proliferation of human NCI-H146 cells at 1 to 3 uM after 72 to 96 hrs by sulforhodamine B assay. Type of experiment: cell-based.
Experiment [11] shares this target. Nature of the experiment: Inhibition of HSP90-mediated proliferation of human NCI-H187 cells at 1 to 3 uM after 72 to 96 hrs by sulforhodamine B assay. In kind it is cell-based.
For experiment [12] the target is unchanged. Nature of the experiment: Inhibition of HSP90-mediated proliferation of human NCI-H209 cells at 1 to 3 uM after 72 to 96 hrs by sulforhodamine B assay. In kind it is cell-based.
The target is the same in experiment [13]. Nature of the experiment: Inhibition of HSP90-mediated proliferation of human NCI-H510 cells at 1 to 3 uM after 72 to 96 hrs by sulforhodamine B assay. Type of experiment: cell-based.
Experiment [14] has the same target. Nature of the experiment: Inhibition of HSP90-mediated proliferation of human NCI-H69 cells at 1 to 3 uM after 72 to 96 hrs by sulforhodamine B assay. In kind it is cell-based.
Experiment [15] shares this target. Nature of the experiment: Binding affinity to HSP90 in human SKBR3 cells after 24 hrs by fluorescence polarization assay. The settings on record: SK-BR-3.
The target is the same in experiment [16]. Nature of the experiment: Inhibition of HSP90-mediated antiapoptotic activity in human NCI-H526 cells assessed as increase in apoptotic cell population at 0.2 to 1 uM after 72 hrs by FACS analysis relative to control. Type of experiment: cell-based. (In flow cytometry, cells or beads pass a laser one at a time.)
For experiment [17] the target is unchanged. Nature of the experiment: Inhibition of HSP90-mediated antiapoptotic activity in human NCI-N417 cells assessed as increase in apoptotic cell population at 0.2 to 1 uM after 96 hrs by FACS analysis relative to control. In kind it is cell-based.
Experiment [18] has the same target. Nature of the experiment: Inhibition of HSP90-mediated antiapoptotic activity in human NCI-H146 cells assessed as increase in apoptotic cell population at 0.2 to 1 uM after 96 hrs by FACS analysis relative to control. Type of experiment: cell-based.
For experiment [19] the target is unchanged. Nature of the experiment: Inhibition of HSP90-mediated antiapoptotic activity in human NCI-H187 cells assessed as increase in apoptotic cell population at 0.2 to 1 uM after 72 hrs by FACS analysis relative to control. Type of experiment: cell-based.
Experiment [20] shares this target. Nature of the experiment: Inhibition of HSP90-mediated antiapoptotic activity in human NCI-H209 cells assessed as increase in apoptotic cell population at 0.2 to 1 uM after 96 hrs by FACS analysis relative to control. In kind it is cell-based.
Experiment [21] has the same target. Nature of the experiment: Inhibition of HSP90-mediated antiapoptotic activity in human NCI-H510 cells assessed as increase in apoptotic cell population at 0.2 to 1 uM after 96 hrs by FACS analysis relative to control. In kind it is cell-based.
For experiment [22] the target is unchanged. Nature of the experiment: Inhibition of HSP90-mediated antiapoptotic activity in human NCI-H69 cells assessed as increase in apoptotic cell population at 0.2 to 1 uM after 72 hrs by FACS analysis relative to control. Type of experiment: cell-based.
For experiment [23] the target is unchanged. Nature of the experiment: Inhibition of HSP90 in chemo-resistant human H69AR cells at 100 uM after 24 hrs by fluorescence polarization assay. Type of experiment: cell-based. A digest of the protocol: (§1)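 Competitive fluorescence polarization in lysates of H69AR, SKI-AC3 and WBA cells, prepared in HFB buffer pH 7.3 and normalized to Hsp90. Tracer was 3 nM Cy3B-geldanamycin, with incubation for 24 h at 4 °C. EC50 was defined as 50% tracer displacement.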

The target is the same in experiment [24]. Nature of the experiment: Inhibition of HSP90 in chemo-resistant human SKI-AC3 cells at 100 uM after 24 hrs by fluorescence polarization assay. In kind it is cell-based. In outline: as §1
Experiment [25] shares this target. Nature of the experiment: Inhibition of HSP90 in chemo-resistant human WBA cells at 100 uM after 24 hrs by fluorescence polarization assay. Type of experiment: cell-based. In outline:
as §1

Experiment [26] has the same target. Nature of the experiment: Inhibition of HSP90-mediated antiapoptotic activity in human H69AR cells assessed as induction of cell growth arrest at 10 after 96 hrs by propidium iodide staining-based flow cytometry.
For experiment [27] the target is unchanged. Nature of the experiment: Inhibition of HSP90-mediated antiapoptotic activity in human SKI-AC3 cells assessed as induction of cell growth arrest at 10 after 96 hrs by propidium iodide staining-based flow cytometry.
Experiment [28] shares this target. Nature of the experiment: Inhibition of HSP90-mediated antiapoptotic activity in human WBA cells assessed as induction of cell growth arrest at 10 after 96 hrs by propidium iodide staining-based flow cytometry.
Experiment [29] shares this target. Nature of the experiment: Inhibition of HSP90-mediated proliferation of human SKBR3cells after 72 hrs by sulforhodamine B assay.

The structures appear in SMILES notation. The source made the active and inactive calls.

Sequence of Heat shock protein HSP 90-beta (Homo sapiens) (P08238 whole entry): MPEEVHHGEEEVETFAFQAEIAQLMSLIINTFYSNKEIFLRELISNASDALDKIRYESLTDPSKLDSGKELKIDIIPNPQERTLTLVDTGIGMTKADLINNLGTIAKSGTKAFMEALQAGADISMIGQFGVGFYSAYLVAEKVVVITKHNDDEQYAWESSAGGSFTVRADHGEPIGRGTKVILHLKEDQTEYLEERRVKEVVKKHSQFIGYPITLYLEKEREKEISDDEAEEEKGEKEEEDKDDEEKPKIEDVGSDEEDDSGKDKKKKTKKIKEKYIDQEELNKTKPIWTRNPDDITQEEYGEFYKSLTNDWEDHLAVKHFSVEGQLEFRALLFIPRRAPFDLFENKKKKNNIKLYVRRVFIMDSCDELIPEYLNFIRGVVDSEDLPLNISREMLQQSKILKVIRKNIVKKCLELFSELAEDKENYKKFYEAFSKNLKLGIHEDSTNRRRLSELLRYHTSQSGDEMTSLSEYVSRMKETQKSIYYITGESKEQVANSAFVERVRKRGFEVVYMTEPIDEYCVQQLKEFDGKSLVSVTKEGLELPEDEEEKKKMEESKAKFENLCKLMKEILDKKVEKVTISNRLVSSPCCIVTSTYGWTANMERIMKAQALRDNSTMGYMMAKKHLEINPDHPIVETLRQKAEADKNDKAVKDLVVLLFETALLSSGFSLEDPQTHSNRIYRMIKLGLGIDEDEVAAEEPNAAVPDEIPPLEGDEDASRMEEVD

The term inhibition denotes the change of the read-out against control, counted positive when it falls. As to `C#CCCCn1c(Sc2cc3c(cc2Br)OCO3)nc2c(N)ncnc21`, the outcome in [1], in [2], in [3], in experiment [4], in experiment [5] and in experiment [6] was Active. Moreover, the outcome in experiment [7], in experiment [15], in experiment [26], in experiment [27] and in experiment [28] was Active. Also, the inhibition in experiment [8], in experiment [9], in experiment [10], in [11], in experiment [12] and in [13] was 50% in each case. The compound also yielded an inhibition in experiment [14] of 50%. Also, the fold change (FC) in experiment [16], in experiment [17], in [18], in [19], in experiment [20] and in experiment [21] was 2 in each case. Also, the fold change (FC) in [22] was determined as 2. The inhibition entry in [23], in experiment [24], in experiment [25] and in [29] was “Active” throughout.
For the compound `CC(C)NCCCn1c(Cc2cc3c(cc2I)OCO3)nc2c(N)nc(F)nc21`, the result in experiment [15] was Active. Also, the inhibition result in [29] is “Active”.
